The full list was thinned out, with hits kept by preference.
INS-1E ATP HTS = rescue of cytokine-induced death in INS-1E beta cells | protection from cytokine-induced ATP loss, % at 10 µM | INS-1E cytokine-induced death, ATP luminescence, 48 h; normalised: neutral wells 0, positive control 100 | 20,000 compounds, 0.1% hits;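 active = mean replicate protection from cytokine-induced ATP loss at least 50% and at least 75% of replicates each reaching 50%; inconclusive = meets only one of the two criteria, mean or replicate share; inactive = fails both the mean and replicate share criteria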
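assay system = INS-1E rat insulinoma cells | amount = 8000 cells per well | medium = phenol-red-free RPMI with 5% fetal bovine serum | doses = one compound concentration, pin transfer | timing = 48 h cytokine plus compound treatment, 10 min reagent incubation | also added = IL-1β, TNF-α and IFN-γ cytokine mix | signal = CellTiter-Glo luminescence measuring cellular ATP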
A1 apoptosis 2 = compounds inhibiting A1, read as caspase activation; MEF A1-2A-BIM cells, caspase-Glo luminescence, 3 h; percent of clofoctol response, DMSO zero; caspase activation, % (no concentration beside the values); 24,000 tested, under 10 active; in the data active = caspase activation above about 5.9%; inconclusive = no clear call, values can overlap the other calls; inactive = below about 2.2%
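Test system – A1-2A-BIM-expressing MEF cells · Input – 2500 cells/well · Medium – RPMI-1640 growth medium with 10% FBS · Compound dosing – 50 nL pinned compound · Timing – 3 h compound exposure at 37 °C · Technique – Caspase-Glo luminescence (DEVD substrate) · Evaluation – Caspase-3/7 activity from luminescence increase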
T cruzi intra = intracellular Trypanosoma cruzi inhibition; 22,000 compounds, 4.9% hits; AID 651903; intracellular Trypanosoma cruzi in host cells, plate reader; activity score (inhibition), % at 5.01 µM; in the data active = activity score above about 55%; inconclusive = no clear call, values can overlap the other calls;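 note: parasites and compound incubated about four days before reading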
Hits are given with their value; n = inactive; u = inconclusive; x = no result shown.

SMILES | INS-1E ATP HTS | A1 apoptosis 2 | T cruzi intra
C[C@H](CO)N1C[C@H](C)[C@@H](CN(C)Cc2ccncc2)Oc2ccc(NC(=O)Nc3ccc(C(F)(F)F)cc3)cc2CC1=O | x | n | x
C[C@@H]1CN([C@H](C)CO)C(=O)c2cccc(NC(=O)Nc3ccc(F)cc3)c2O[C@@H]1CN(C)Cc1ccc(-c2ccccc2)cc1 | n | x | 68
C[C@H](CO)N1C[C@H](C)[C@H](CN(C)Cc2ccc(C(=O)Nc3ccccc3N)cc2)Oc2ccc(NC(=O)Nc3ccc(C(F)(F)F)cc3)cc2CC1=O | n | x | 82
O=C(N/N=C/c1ccc(O)c(O)c1)c1ccccn1 | x | n | x
COC(=O)CCCCCCC(=O)N/N=C/c1cc(I)cc(I)c1O | n | n | 88
C[C@H]1CN([C@@H](C)CO)C(=O)c2cccc(NC(=O)c3nc4ccccc4s3)c2O[C@@H]1CN(C)S(=O)(=O)c1ccc(Cl)cc1 | n | n | 78
CNC[C@@H]1OCCCC[C@H](C)Oc2ccc(NC(=O)Cc3ccccc3)cc2C(=O)N([C@@H](C)CO)C[C@@H]1C | x | n | x
O=C(O)CCCCCCC(=O)N/N=C/c1ccc(CO)o1 | n | n | n
C[C@@H]1CN([C@H](C)CO)C(=O)Cc2cc(NS(=O)(=O)c3ccccc3)ccc2O[C@@H]1CN(C)Cc1ccc(Cl)c(Cl)c1 | n | n | 65
C[C@@H]1CCCCO[C@H](CN(C)C(=O)Nc2ccc3c(c2)OCO3)[C@@H](C)CN([C@H](C)CO)C(=O)c2cc(NC(=O)Nc3ccc(C(F)(F)F)cc3)ccc2O1 | n | x | 75.7
C[C@@H]1CN([C@H](C)CO)C(=O)c2cc(NC(=O)Nc3ccccc3)ccc2O[C@H]1CN(C)C(=O)NC1CCCCC1 | n | n | n
C[C@H](CO)N1C[C@H](C)[C@H](CN(C)S(=O)(=O)c2ccccc2)Oc2ncc(C#Cc3ccc(F)cc3)cc2C1=O | x | n | n
COc1ccc(NC(=O)Nc2ccc3c(c2)C(=O)N([C@H](C)CO)C[C@H](C)[C@H](CN(C)Cc2ccc(Cl)c(Cl)c2)OCCCC[C@@H](C)O3)cc1 | n | x | 63.8
C[C@@H]1CCCCO[C@H](CN(C)Cc2ccccc2)[C@@H](C)CN([C@H](C)CO)C(=O)c2cc(NC(=O)Nc3ccc(C(F)(F)F)cc3)ccc2O1 | n | n | 71.1
C[C@@H]1CN([C@@H](C)CO)C(=O)c2cc(NC(=O)CCCN(C)C)ccc2O[C@H]1CN(C)S(=O)(=O)c1cn(C)cn1 | n | n | n
C[C@@H]1CCCCO[C@@H](CN(C)C(=O)c2ccncc2)[C@@H](C)CN([C@@H](C)CO)C(=O)c2cc(NS(=O)(=O)c3ccccc3)ccc2O1 | x | n | x
C[C@H](CO)N1C[C@H](C)[C@H](CN(C)Cc2ccc(C(F)(F)F)cc2)Oc2ccc(NC(=O)Cc3ccccc3)cc2CC1=O | n | n | u
C[C@H](CO)N1C[C@H](C)[C@@H](CN(C)Cc2ccc(Cl)c(Cl)c2)Oc2c(NC(=O)Nc3cccc4ccccc34)cccc2C1=O | n | n | 67.9
C[C@H]1CN([C@@H](C)CO)C(=O)Cc2cc(NC(=O)Nc3ccc(C(F)(F)F)cc3)ccc2O[C@H]1CN(C)S(=O)(=O)c1cccs1 | n | n | n
C[C@@H]1CCCCO[C@H](CN(C)Cc2ccc(Cl)c(Cl)c2)[C@@H](C)CN([C@H](C)CO)C(=O)c2cc(NC(=O)Nc3ccc(F)cc3)ccc2O1 | n | n | 86
COc1ccc(CN(C)C[C@H]2Oc3c(NS(C)(=O)=O)cccc3C(=O)N([C@@H](C)CO)C[C@H]2C)cc1 | n | n | n
COc1ccc(NC(=O)Nc2ccc3c(c2)C(=O)N([C@H](C)CO)C[C@H](C)[C@@H](CN(C)Cc2ccc(Cl)c(Cl)c2)OCCCC[C@@H](C)O3)cc1 | n | n | 59.4
C[C@H](CO)N1C[C@H](C)[C@H](CN(C)Cc2ccc(C(=O)Nc3ccccc3N)cc2)Oc2ccc(NC(=O)Cc3cn(C)c4ccccc34)cc2CC1=O | n | x | n
C[C@@H]1CN([C@H](C)CO)C(=O)Cc2cc(NC(=O)Nc3ccc(F)cc3)ccc2O[C@H]1CN(C)Cc1ccc(C(=O)Nc2ccccc2N)cc1 | n | x | n
COc1ccc(CCNC(=O)[C@@H]2c3ccccc3C(=O)N(Cc3ccccc3OC)[C@H]2c2ccc(CO)cc2)cc1 | x | n | x
SMILES | INS-1E ATP HTS | A1 apoptosis 2 | T cruzi intra
C[C@@H]1CN([C@@H](C)CO)C(=O)c2cc(NC(=O)Nc3ccc(F)cc3)ccc2O[C@@H](C)CCCCO[C@@H]1CN(C)CC1CCCCC1 | x | n | x
C[C@H]1CN([C@@H](C)CO)C(=O)Cc2cc(NS(=O)(=O)c3ccc(Cl)cc3)ccc2O[C@@H]1CN(C)S(=O)(=O)c1cccs1 | n | x | n
C[C@@H]1CN([C@H](C)CO)C(=O)Cc2cc(NC(=O)C3CCCCC3)ccc2O[C@H]1CN(C)Cc1ccc(C(F)(F)F)cc1 | n | x | 58
C[C@@H]1CN([C@@H](C)CO)C(=O)c2cc(NC(=O)Cc3ccccc3)ccc2O[C@H]1CN(C)C(=O)Nc1cccc2ccccc12 | n | x | n
C[C@H](CO)N1C[C@H](C)[C@H](CN(C)Cc2ccc(-c3ccccc3)cc2)Oc2ccc(NC(=O)Nc3ccccc3)cc2CC1=O | n | x | u
COc1ccc(S(=O)(=O)Nc2ccc3c(c2)C(=O)N([C@@H](C)CO)C[C@H](C)[C@@H](CN(C)S(=O)(=O)c2c(C)noc2C)OCCCC[C@@H](C)O3)cc1 | x | n | x
COc1ccc(CN(C)C[C@@H]2Oc3ccc(NC(=O)Nc4ccc(C(F)(F)F)cc4)cc3CC(=O)N([C@@H](C)CO)C[C@@H]2C)cc1 | n | n | n
C[C@H](CO)N1C[C@H](C)[C@@H](CN(C)S(=O)(=O)c2ccc(F)cc2)Oc2c(NC(=O)c3nc4ccccc4s3)cccc2C1=O | n | x | u
Cc1noc(C)c1S(=O)(=O)N(C)C[C@H]1Oc2ccc(NC(=O)Nc3ccccc3)cc2CC(=O)N([C@H](C)CO)C[C@@H]1C | x | n | x
C[C@H]1CN([C@@H](C)CO)C(=O)c2cccc(NC(=O)CCCCCC(=O)Nc3ccccc3N)c2O[C@@H]1CN(C)S(=O)(=O)c1ccc(Cl)cc1 | n | n | n
C[C@@H]1CCCCO[C@@H](CN(C)C(=O)Nc2ccc3c(c2)OCO3)[C@@H](C)CN([C@@H](C)CO)C(=O)c2cc(NC(=O)Nc3ccc(C(F)(F)F)cc3)ccc2O1 | x | n | x
C[C@@H]1CN([C@H](C)CO)C(=O)Cc2cc(NS(=O)(=O)c3ccc(Cl)cc3)ccc2O[C@@H]1CN(C)S(=O)(=O)c1cccs1 | n | x | 73.9
C[C@H](CO)N1C[C@H](C)[C@H](CN(C)S(=O)(=O)c2cccc(F)c2)Oc2ncc(Br)cc2C1=O | x | x | n
C[C@@H]1CN([C@H](C)CO)C(=O)c2cc(NC(=O)Nc3cccc4ccccc34)ccc2O[C@@H]1CN(C)Cc1ccc2c(c1)OCO2 | n | n | n
C[C@@H]1CN([C@@H](C)CO)C(=O)Cc2cc(NC(=O)c3ccncc3)ccc2O[C@@H]1CN(C)Cc1ccccc1 | n | x | n
Cc1ccc(S(=O)(=O)N(C)C[C@@H]2Oc3c(NC(=O)Nc4ccc(C(F)(F)F)cc4)cccc3C(=O)N([C@H](C)CO)C[C@@H]2C)cc1 | n | n | 84.9
CNC[C@@H]1OCCCC[C@H](C)Oc2ccc(N(C)C)cc2C(=O)N([C@@H](C)CO)C[C@@H]1C | x | n | x
